ChEMBL document CHEMBL1124631, “3-(aminoalkyl)-1,2,3,4-tetrahydro-5H-[1]benzopyrano[3,4-c] pyridin-5-ones as potential anticholinergic bronchodilators” (1989)

Key:
[1] = organism: Canis familiaris; assay: Pulmonary selectivity measured as the ratio of salivation and bronchospasm; format: functional, Canis lupus familiaris, Bronchiole
Summary of the method: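 Pilocarpine-infused dog model measuring pulmonary resistance and salivary output under cumulative iv doses (1–10,000 μg/kg). ID50 for each response by log dose–response linear regression. Selectivity = ID50 for salivation inhibition divided by ID50 for bronchospasm inhibition. Most compounds tested in one dog.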

[2] = tested on: Cavia porcellus; assay: Methacholine challenge test was performed on guinea pigs by administration of compound at 25 mg/kg perorally; format: functional; conditions: route oral
Summary of the method: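 Hartley guinea pigs, six per treatment, dosed orally at 25 mg/kg 15 min before challenge. Exposed for 10 min to 0.1% methacholine chloride aerosol from two nebulizers in a closed chamber, air pressure 10 lb/in.². Time from aerosol onset to collapse recorded and averaged ± S.E.M. Non-collapsing animals removed at 10 min and scored 10.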

[3] = organism: Canis familiaris; assay: Inhibition of dog salivation by 50% of control value.; format: functional; conditions: Canis lupus familiaris; read-out: ID50 (the source's name)
Summary of the method: (§1)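 Dogs with femoral vein cannulated; respiratory rate, heart rate and arterial pressure monitored. Bunolol 0.5 mg/kg iv given 30 min before pilocarpine nitrate infusion (0.2 mg/kg/h) to induce bronchospasm and salivation. Saliva collected from catheterized Wharton's duct every 5 min. Cumulative iv doses 1–10,000 μg/kg given every 5 min. ID50 by linear regression of log cumulative dose vs % inhibition. Mostly one dog per compound.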

[4] = organism: Canis familiaris; assay: Compound dose for inhibiting dog cholinergic bronchoconstriction by 50% of control value.; format: functional; conditions: Canis lupus familiaris, Lung; read-out: ID50 (the source's name); summary of the method: as §1

Compound | Ratio [1] | Collapse time [2] | ED50 [3] | ED50 [4]
COc1cc2oc(=O)c3c(c2cc1OC)CCN(CCN1CC2CCC1CC2)C3 | 1 | 7.6 min | 0.14 mg/kg | 0.137 mg/kg
COc1ccc2c3c(c(=O)oc2c1)CN(CCN1CC2CCC1CC2)CC3 | 1.6 | 10 min | 0.102 mg/kg | 0.063 mg/kg
Cc1cc2oc(=O)c3c(c2cc1C)CCN(CC(C)N1CCCCC1)C3 (centres undefined) | 3.9 | 7.7 min | 1.16 mg/kg | 0.3 mg/kg
CCOc1cc2oc(=O)c3c(c2cc1OCC)CCN(CC(C)N1CCCCC1)C3 (centres undefined) | 1.5 | 10 min | 0.194 mg/kg | 0.126 mg/kg
COc1cc2oc(=O)c3c(c2cc1OC)CCN(CCN1CC2CCCC(C2)C1)C3 | – | 6.6 min | – | 0.119 mg/kg
CCN(C)C(C)CN1CCc2c(c(=O)oc3cc(OC)c(OC)cc23)C1 (centres undefined) | 0.82 | 6 min | 0.111 mg/kg | 0.135 mg/kg
CCCN(CC)C(C)CN1CCc2c(c(=O)oc3cc(OC)ccc23)C1 (centres undefined) | 0.47 | 10 min | 0.027 mg/kg | 0.058 mg/kg
COc1ccc2c3c(c(=O)oc2c1)CN(CCN1CC2CCCC(C2)C1)CC3 | 0.15 | 7.3 min | 0.154 mg/kg | 1.03 mg/kg
COc1ccc2c3c(c(=O)oc2c1)CN(CCN1CC2CCC(CC2)C1)CC3 | 3 | 6 min | 0.104 mg/kg | 0.035 mg/kg
COc1cc2oc(=O)c3c(c2cc1OC)CCN(CC(C)N1CCOCC1)C3 (centres undefined) | – | 10 min | – | –
CCCN(C)C(C)CN1CCc2c(c(=O)oc3cc(OC)ccc23)C1 (centres undefined) | 1.2 | 10 min | 0.084 mg/kg | 0.073 mg/kg
COc1cc2oc(=O)c3c(c2cc1OC)CCN(CCN1CCCCCC1)C3 | – | 4 min | – | –
COc1cc2oc(=O)c3c(c2cc1OC)CCN(CCN1CCCCC1)C3 | – | 4.9 min | – | –
Cc1cc2oc(=O)c3c(c2cc1C)CCN(CCN1CC2CCC(CC2)C1)C3 | 0.6 | 5.1 min | 0.223 mg/kg | 0.372 mg/kg
O=c1oc2ccccc2c2c1CN(CCN1CC3CCC(CC3)C1)CC2 | 0.08 | 5.2 min | 0.068 mg/kg | 0.849 mg/kg
COc1ccc2c3c(c(=O)oc2c1)CN(CCN1CCOCC1)CC3 | 0.63 | 6.1 min | 0.714 mg/kg | 1.14 mg/kg
CCOc1cc2oc(=O)c3c(c2cc1OCC)CCN(CCN1CC2CCC(CC2)C1)C3 | 0.79 | 6.3 min | 0.21 mg/kg | 0.267 mg/kg
COc1ccc2c3c(c(=O)oc2c1)CN(CCN(C)C)CC3 | – | 1.9 min | – | –
Cc1ccc2c3c(c(=O)oc2c1)CN(CC(C)N(C)C)CC3 (centres undefined) | 3.7 | 10 min | – | –
CCNC(C)CN1CCc2c(c(=O)oc3cc(OC)c(OC)cc23)C1 (centres undefined) | – | 1.7 min | – | –

Compound | Ratio [1] | Collapse time [2] | ED50 [3] | ED50 [4]
CCCN(CC)C(C)CN1CCc2c(c(=O)oc3cc(OC)c(OC)cc23)C1 (centres undefined) | – | 3.7 min | – | –
Cc1ccc2c3c(c(=O)oc2c1)CN(CC(C)N1CCCC1)CC3 (centres undefined) | 2.3 | 8.7 min | 0.226 mg/kg | 0.1 mg/kg
COc1ccc2c3c(c(=O)oc2c1)CN(CCN1CCCC1)CC3 | 3 | 9.1 min | 0.735 mg/kg | 0.246 mg/kg
CCN(C)C(C)CN1CCc2c(c(=O)oc3cc(C)ccc23)C1 (centres undefined) | 2.2 | 8.8 min | – | –
CCN(C)C(C)CN1CCc2c(c(=O)oc3cc(OC)ccc23)C1 (centres undefined) | 1.5 | 9.1 min | 0.023 mg/kg | 0.015 mg/kg
COc1cc2oc(=O)c3c(c2cc1OC)CCN(CC(C)N1CCCC1)C3 (centres undefined) | 1.4 | 10 min | 0.023 mg/kg | 0.017 mg/kg
COc1cc2oc(=O)c3c(c2cc1OC)CCN(CCN1CC2CCC(CC2)C1)C3 | 4.7 | 5 min | 0.53 mg/kg | 0.113 mg/kg
COc1cc2oc(=O)c3c(c2cc1OC)CCN(CC(C)N1CCCCCC1)C3 (centres undefined) | – | 1.7 min | – | –
CCNC(C)CN1CCc2c(c(=O)oc3ccccc23)C1 (centres undefined) | 5.9 | 10 min | – | –
Cc1cc2oc(=O)c3c(c2cc1C)CCN(CC(C)N1CCCC1)C3 (centres undefined) | 2.2 | 8.2 min | 0.699 mg/kg | 0.315 mg/kg
CCOc1cc2oc(=O)c3c(c2cc1OCC)CCN(CC(C)N1CCCC1)C3 (centres undefined) | 1.6 | 9.4 min | 0.163 mg/kg | 0.099 mg/kg
CCN(CC)C(C)CN1CCc2c(c(=O)oc3cc(OC)c(OC)cc23)C1 (centres undefined) | 3.5 | 7.8 min | – | –
COc1ccc2c3c(c(=O)oc2c1)CN(CCN1CCCCCC1)CC3 | 1.8 | 8 min | 0.398 mg/kg | 0.223 mg/kg
CCNC(C)CN1CCc2c(c(=O)oc3cc(OC)ccc23)C1 (centres undefined) | 2.6 | 7.5 min | 0.227 mg/kg | 0.086 mg/kg
CCCN(C)C(C)CN1CCc2c(c(=O)oc3cc(C)ccc23)C1 (centres undefined) | 1.6 | 5.4 min | 0.304 mg/kg | 0.192 mg/kg
CCN(CC)C(C)CN1CCc2c(c(=O)oc3cc(C)ccc23)C1 (centres undefined) | 4.6 | 6.6 min | – | –
CCCN(CCC)CCN1CCc2c(c(=O)oc3cc(OC)ccc23)C1 | 2 | 7 min | 0.855 mg/kg | 0.428 mg/kg
COc1ccc2c3c(c(=O)oc2c1)CN(CCN1CCCCC1)CC3 | 0.69 | 9.5 min | 0.141 mg/kg | 0.205 mg/kg
COc1cc2oc(=O)c3c(c2cc1OC)CCN(CCN1C(C)(C)CCCC1(C)C)C3 | – | 2.8 min | – | –
COc1cc2oc(=O)c3c(c2cc1OC)CCN(CC(C)N(C)C)C3 (centres undefined) | 4.5 | 5.2 min | – | –

Compound | Ratio [1] | Collapse time [2] | ED50 [3] | ED50 [4]
COc1ccc2c3c(c(=O)oc2c1)CN(CC(C)N(C)C)CC3 (centres undefined) | 1.1 | 10 min | 0.027 mg/kg | 0.025 mg/kg
CC(C)c1ccc2c3c(c(=O)oc2c1)CN(CCN1CC2CCC(CC2)C1)CC3 | 0.61 | 6.2 min | 0.128 mg/kg | 0.209 mg/kg
Cc1ccc2c3c(c(=O)oc2c1)CN(CCN1CC2CCC(CC2)C1)CC3 | 1.9 | 5 min | 0.452 mg/kg | 0.235 mg/kg
CCCN(CC)C(C)CN1CCc2c(c(=O)oc3cc(C)ccc23)C1 (centres undefined) | 1.6 | 7.6 min | 0.182 mg/kg | 0.116 mg/kg
COc1cc2oc(=O)c3c(c2cc1OC)CCN(CC(C)N1CCCCC1)C3 (centres undefined) | 1.3 | 10 min | 0.168 mg/kg | 0.129 mg/kg
CC(CN1CCc2c(c(=O)oc3ccccc23)C1)N1CCCC1 (centres undefined) | 2.2 | 10 min | 0.19 mg/kg | 0.088 mg/kg
CCNC(C)CN1CCc2c(c(=O)oc3cc(C)ccc23)C1 (centres undefined) | 0.36 | 10 min | 0.225 mg/kg | 0.627 mg/kg
CCN(CC)C(C)CN1CCc2c(c(=O)oc3cc(OC)ccc23)C1 (centres undefined) | 1.2 | 10 min | 0.046 mg/kg | 0.038 mg/kg
CCCN(CC)C(C)CN1CCc2c(c(=O)oc3ccccc23)C1 (centres undefined) | 0.88 | 6.4 min | 0.97 mg/kg | 1.11 mg/kg
CCN(CC)C(C)CN1CCc2c(c(=O)oc3ccccc23)C1 (centres undefined) | 6.9 | 10 min | – | –
CCN(CC)CCN1CCc2c(c(=O)oc3cc(OC)ccc23)C1 | 0.4 | 8 min | 0.158 mg/kg | 0.394 mg/kg
Cc1ccc2c3c(c(=O)oc2c1)CN(CC(C)N1CCCCC1)CC3 (centres undefined) | 2.7 | 9.7 min | 0.108 mg/kg | 0.04 mg/kg
CCc1ccc2c3c(c(=O)oc2c1)CN(CCN1CC2CCC(CC2)C1)CC3 | 0.55 | 6.8 min | 0.041 mg/kg | 0.074 mg/kg
CCCN(C)C(C)CN1CCc2c(c(=O)oc3cc(OC)c(OC)cc23)C1 (centres undefined) | – | 2.5 min | – | –
CC(CN1CCc2c(c(=O)oc3ccccc23)C1)N(C)C (centres undefined) | 21.6 | 10 min | – | –
CC(CN1CCc2c(c(=O)oc3ccccc23)C1)N1CCCCC1 (centres undefined) | 5.8 | 10 min | 0.219 mg/kg | 0.038 mg/kg
COc1cc2oc(=O)c3c(c2cc1OC)CCN(CCCN1CCCCC1)C3 | – | 1.6 min | – | –
CCN1CCCC1CN1CCc2c(c(=O)oc3cc(OC)c(OC)cc23)C1.Cl.Cl (centres undefined) | – | 2.8 min | – | –
CN1[C@@H]2CC[C@H]1C[C@@H](OC(=O)C(CO)c1ccccc1)C2 (some centres undefined) [ATROPINE] | 0.46 | – | 0.0032 mg/kg | 0.007 mg/kg
